Measurements gathered from unrelated publications.
Lines come from different studies, so protocols differ.
CASP9: Caspase-9 (CASP9, Homo sapiens, UniProt P55211)
USP7: Ubiquitin carboxyl-terminal hydrolase 7 (USP7, Homo sapiens, UniProt Q93009)
SLC5A7: High affinity choline transporter 1 (SLC5A7, Homo sapiens, UniProt Q9GZV3)
MMP1: Interstitial collagenase (MMP1, Homo sapiens, UniProt P03956)
TNIK: TRAF2 and NCK-interacting protein kinase (TNIK, Homo sapiens, UniProt Q9UKE5)

| SMILES | target | observed | mode | method | tested at | inhibition |
| --- | --- | --- | --- | --- | --- | --- |
| O=C(Nc1cccnn1)N1CCN([C@@H]2CCOc3cc(C(F)(F)F)ccc32)CC1 | CASP9 | cell-free assay |  |  | 20 µM | -4% |
| N=C(N)c1ccc2cc(OC(=O)c3ccc(N=C(N)N)cc3)ccc2c1 | USP7 | enzyme activity | inhibitor |  | 10 µM | 0% |
| Cn1cc(-c2cccc(N3CCc4c(sc5c4CC(C)(C)C5)C3=O)c2CO)cc(Nc2ccncn2)c1=O | Eukaryotic elongation factor 2 kinase (EEF2K, Homo sapiens, UniProt O00418) | enzyme activity | inhibitor |  | 1 µM | 2% |
| Cc1ncc(C)n2nc(/C=C/c3nc(N4CCCC4)cc(N4CCOCC4)n3)nc12 | SLC5A7 | ligand displacement |  |  | 10 µM | 14% |
| C[C@H](C(=O)N[C@H]1COc2ccccc2[C@@H]1S(C)(=O)=O)c1ccc(F)cc1 | MMP1 | enzyme activity | inhibitor |  | 10 µM | 13% |
| CN(CCN1CCC(OC(=O)Nc2ccccc2-c2ccccc2)CC1)C(=O)c1ccc(CN2CCC(C(N)=O)CC2)cc1 | SLC5A7 | ligand displacement |  | radioligand | 1 µM | -6% |
| COc1ccc(S(=O)(=O)N(CC(=O)NO)CC(C)C)cc1 | MMP1 | enzyme activity | inhibitor |  | 1 µM | 26% |
| COc1ccc(S(=O)(=O)N2CCCCC2)cc1C | SLC5A7 | ligand displacement |  | radioligand | 10 µM | < 30% |
| CCOC(=O)c1ccc(OC(=O)CCCCCNC(=N)N)cc1 | CASP9 | enzyme activity | inhibitor |  | 10 µM | 7% |
| C#Cc1n[nH]c2c(-c3cn([C@@H](C)c4ccccn4)c(=O)[nH]c3=O)cc(F)cc12 | TGF-beta receptor type-1 (TGFBR1, Homo sapiens, UniProt P36897) | enzyme activity | inhibitor |  | 0.1 µM | 1.5% |
| CCOC(=O)N1C[C@H]2C[C@@H]1C[C@@H]2c1ccc(-c2cc(C(=O)OCC(=O)N(C)C)cc3cc(-c4ccc(C(F)(F)F)cc4)ccc23)cc1 | P2Y purinoceptor 14 (P2RY14, Homo sapiens, UniProt Q15391) | cell-free assay | inhibitor |  | 10 µM | 12.2% |
| COc1cc(Nc2ncc(F)c(Nc3ccc4c(n3)NC(=O)C(C)(C)O4)n2)cc(OC)c1OC | TNIK | binding |  |  | 10 µM | 56% |
| CN(C)C(=O)COC(=O)Cc1ccc(OC(=O)c2ccc(NC(=N)N)cc2)cc1 | USP7 | enzyme activity | inhibitor |  | 10 µM | 0% |
| COCc1c(-c2cc3cc(C)cc(OC)c3s2)c2c(N)ncnn2c1CN1CCNC(=O)C1 | Calcium-dependent protein kinase 1 (CDPK1, Plasmodium falciparum, UniProt P62344) | cell-free assay |  | competition with immobilised ligand | 1 µM | 93.3% |
| COC(=O)CC[C@H](NC(=O)[C@H](CC(C)C)NC(=O)OCc1ccccc1)C(=O)N[C@@H](Cc1cnc[nH]1)C(=O)N[C@@H](CC(=O)OC)C(=O)CF | CASP9 | enzyme activity | inhibitor |  | 10 µM | 86% |
| C#Cc1n[nH]c2c(-c3cn([C@@H](C)c4ccccc4)c(=O)[nH]c3=O)cc(F)cc12 | TNIK | enzyme activity | inhibitor |  | 0.1 µM | -0.3% |
